ChEMBL document CHEMBL4513216, “Probing the Open Global Health Chemical Diversity Library for Multistage-Active Starting Points for Next-Generation Antimalarials” (ACS Infect Dis, 2020)

Assay: Toxicity liver stage against HepG2, at 10uM
Format: cell-based
Parameters: test concentration 10 uM, cell line HepG2-A16-CD81EGFP
Settings: human, HepG2-A16-CD81EGFP cells; read-out: INHIBITION
Procedure, shortened: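 Uninfected HepG2-A16-CD81EGFP cells, 3 × 10^3 per well, 1536-well, plated on prespotted compound at 10 μM final, parasite-free screening media added to match infected plates; puromycin 10 μM positive, DMSO 0.5% negative; run in parallel with 48 h PbLuc assay at 37 °C, 5% CO2; viability by CellTiter-Glo luminescence, normalized to controls.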

SMILES	cytotoxicity at 10 µM [%]
CC(=O)CC(C)(C)NC(=O)CCN(C)Cc1ccc(Cl)s1	7.35
O=C1CC[C@@H](CN(Cc2ccncc2)Cc2nc(-c3cccs3)no2)N1	-10.7
CCCc1ccc(OCCNCc2ccco2)c(OC)c1	-2.04
NS(=O)(=O)NCC1(c2ccccc2Br)CC1	2.91
COc1ccccc1N1CCCC(NC(=O)Nc2cccnc2)C1 (stereo not given)	9.86
Cc1cc(CNC(=O)N2CCN(Cc3ccccc3)C[C@H]2C)on1	-131
Cc1nc2c(c(NCC(O)C(F)(F)F)n1)CCNCC2 (stereo not given)	5.37
Cc1nnc(C[C@@H]2COC[C@H]3CN(C(=O)C4=CCCC4)C[C@@H]23)o1	-5.86
CC(C)Oc1ncc(C(=O)N2CCC(N(C)C)CC2)cc1Cl	-4.09
COCCNC(=O)c1sc(Nc2ccc(Cl)cn2)nc1C	32.4
CS(=O)(=O)C1CCN(S(=O)(=O)c2ccc(F)c(F)c2)CC1	-10.4
Cc1noc(NC(=O)c2ccc(C#N)cc2)n1	-5.32
CN1CC2(CCN(C(=O)c3cn4cccnc4n3)CC2)CC1=O	-7.72
Cc1occc1C(=O)N1CCn2c(Cn3cncn3)cnc2C1C (stereo not given)	-5.17
COc1ccc(COCC(O)CN2CCC(c3ccn[nH]3)CC2)cc1 (stereo not given)	-0.975
CN1CCC(Nc2ccc(Cl)cc2OCC(F)(F)F)C1=O (stereo not given)	5.02
Cc1cc(C)n(CC2CCCN2Cc2cccc(C#N)c2)n1 (stereo not given)	11.2
O=C(N[C@@H]1CN(c2ncccn2)C[C@@H]2CCCO[C@@H]21)c1ccncc1	2.29
COCCOc1ncccc1C(=O)Nc1c(C)cnn1CC1CC1	3.36
O=C(C1CCOC1)N1CCc2ncc(CNc3ccccn3)n2CC1 (stereo not given)	0.0499
CC(C)Oc1ccc(C(=O)Nc2nncs2)cn1	-7.94
CC(=O)N1CCN(c2cc(CCN)nc(C3CC3)n2)CC1	-26.2
COCc1ncn2c1CN(C(=O)c1ccc[nH]1)CC2	1.84

SMILES	cytotoxicity at 10 µM [%]
Cc1ncsc1CN1C[C@@H]2COC[C@]2(C(=O)NC2CC(F)(F)C2)C1	-103
Cc1ccc(NC(=O)CNc2cccc3c2CCCC3)c(Br)c1	14.8
CC(C(=O)NCCOc1ccc2c(c1)OCO2)n1cncn1 (stereo not given)	-4.33
c1nc2c(c(C3CC3)n1)CCN(Cc1ccoc1)CC2	-22.7
FC1(F)CCN(Cc2ccncc2)CC12CCN(c1cccnc1)C2 (stereo not given)	-94.8
COCC1CN(CC2CC2)Cc2nn(CC3CC3)cc21 (stereo not given)	-71.4
CCNc1ncc(C(=O)N2Cc3nc(C)[nH]c(=O)c3C2)cn1	-2.19
O=C(NCc1ccccn1)[C@@H]1COC[C@H]2CN(C3CCOCC3)C[C@H]21	2.52
CN(C)C(=O)c1ccc2c(c1)N(C)C(CC(=O)NC(CO)CO)CO2 (stereo not given)	-4.36
Cc1nn(C)c(C)c1C1CCCN1Cc1cccc(OCC(N)=O)c1 (stereo not given)	-0.192
Cc1cc(C)c(CNC(=O)NCC(O)c2ccccc2)c(=O)[nH]1 (stereo not given)	-10
COCCN(C)C[C@@H]1CCC[C@@H]2CN(Cc3ccc(OC)nc3)C[C@@H]21	8.13
O=C1Nc2ccccc2/C1=C1\CCCCCN1	13.6
CN(Cc1ccccc1)C1(C(=O)NC(CO)CO)Cc2ccccc2C1	2.59
CC(C)c1nccn1-c1nccnc1C1CCCN1Cc1cccnc1 (stereo not given)	7.77
Cc1occc1C(=O)N1CCC2(CCN(Cc3cccs3)C2)CC1	-4.58
NCc1cccc(-c2cccnc2C(=O)NCCCN2CCOCC2)c1	-8.77
COC(=O)C(O)C1CCN(CCc2ccccn2)CC1 (stereo not given)	-7.64
Cc1c(-c2cccs2)nn2c(=O)c3c([nH]c12)CN(C(=O)C1CC1)C3	-4.02
CC(C)Cc1cc(CC2(NCc3ccco3)COC2)no1	6.25
CSCCC(NC(=O)c1ccc2ccccc2n1)C(=O)N(C)C (stereo not given)	-12
Cc1c(CC(C#N)C(=O)Nc2cccc(O)c2)cnn1C (stereo not given)	0.781
